Source: ChEMBL document CHEMBL1133168, “Synthesis and SAR of 4-aryl-2-hydroxy-4-oxobut-2-enoic acids and esters and 2-amino-4-aryl-4-oxobut-2-enoic acids and esters: potent inhibitors of kynurenine-3-hydroxylase as potential neuroprotective agents” (J Med Chem, 2000)

Each compound was assayed against Kynurenine 3-monooxygenase (Rattus norvegicus, UniProt O88867) (assay: Inhibition of Kynurenine-3-hydroxylase enzyme isolated from the rat liver).
Chain of Kynurenine 3-monooxygenase (O88867 whole entry): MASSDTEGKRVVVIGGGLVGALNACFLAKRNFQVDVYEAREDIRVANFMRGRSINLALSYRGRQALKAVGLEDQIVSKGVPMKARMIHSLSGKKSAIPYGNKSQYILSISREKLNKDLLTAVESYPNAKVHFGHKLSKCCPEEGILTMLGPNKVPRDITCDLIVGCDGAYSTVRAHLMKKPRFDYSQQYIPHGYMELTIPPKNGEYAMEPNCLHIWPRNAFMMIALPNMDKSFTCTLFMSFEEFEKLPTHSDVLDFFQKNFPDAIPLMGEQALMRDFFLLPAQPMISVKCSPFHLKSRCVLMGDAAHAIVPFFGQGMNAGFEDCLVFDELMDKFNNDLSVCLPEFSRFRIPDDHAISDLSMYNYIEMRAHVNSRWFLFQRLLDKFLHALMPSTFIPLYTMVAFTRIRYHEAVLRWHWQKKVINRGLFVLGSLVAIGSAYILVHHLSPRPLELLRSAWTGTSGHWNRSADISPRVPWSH
Method in brief: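 Enzyme source: P2 mitochondrial pellet from rat liver, resuspended in 0.32 M sucrose. Activity measured as ³HOH release from 3-[³H]-L-kynurenine at its K_m concentration, 37 °C, under conditions linear with time and enzyme protein. Five inhibitor concentrations tested. IC50 taken as the mean of at least 2 experiments run in duplicate, with variation <20%.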
`O=C(O)C(=O)/C=C(\O)c1cccc(Br)c1` showed an IC50 of 1.7 µM.
`O=C(O)C(=O)/C=C(\O)c1ccc(F)c(Cl)c1` gave an IC50 of 0.27 µM.
Compound `COC(=O)C(=N)/C=C(\O)c1cccc(Cl)c1` has an IC50 of 7.9 µM.
`COC(=O)C(=O)/C=C(\O)c1ccc(Cl)c(C)c1` showed an IC50 of 4.9 µM.
`O=C(O)C(=O)/C=C(\O)c1ccc(Cl)cc1` showed an IC50 of 3 µM.
`O=C(O)C(=O)/C=C(\O)c1cccc(F)c1` showed an IC50 of 0.58 µM.
`N/C(=C\C(=O)c1ccc(Cl)c(Cl)c1)C(=O)O` gave an IC50 of 1 µM.
Compound `COC(=O)C(=O)/C=C(\O)c1ccc(Cl)c(Cl)c1` has an IC50 of 1.9 µM.
Compound `COC(=O)C(=O)/C=C(\O)c1ccc(Br)cc1` has an IC50 of 1.9 µM.
Work on `N/C(=C\C(=O)c1ccc(F)c(F)c1)C(=O)O` yielded an IC50 of 1.5 µM.
For `N[C@@H](CC(=O)c1cccc([N+](=O)[O-])c1)C(=O)O`, the IC50 was 4 µM.
In the case of `O=C(O)C(=O)/C=C(\O)c1ccc(F)c(F)c1`, the IC50 is reported as 0.12 µM.
For `COC(=O)C(=O)/C=C(\O)c1cccc(F)c1`, the IC50 was 1.6 µM.
`N/C(=C\C(=O)c1cccc(Cl)c1)C(=O)O` was tested, and the IC50 was 2.4 µM.
`N/C(=C\C(=O)c1ccc(F)c(Cl)c1)C(=O)O` showed an IC50 of 0.82 µM.
`Cc1cc(/C(O)=C/C(=O)C(=O)O)ccc1Cl` gave an IC50 of 1.7 µM.
Compound `COC(=O)C(=O)/C=C(\O)c1cccc(Cl)c1` has an IC50 of 1.9 µM.
`COC(=O)C(=O)/C=C(\O)c1cccc(Br)c1` showed an IC50 of 2.1 µM.
For `COC(=O)C(=O)/C=C(\O)c1ccc(F)c(F)c1`, the IC50 was 3.3 µM.
`COC(=O)C(=O)/C=C(\O)c1cccc(F)c1F` gave an IC50 of 8.1 µM.
`NC(CC(=O)c1cccc([N+](=O)[O-])c1)C(=O)O` (racemic) showed an IC50 of 8 µM.
`COC(=O)C(=O)/C=C(\O)c1ccc(F)c(Cl)c1` showed an IC50 of 2.6 µM.
`COC(=O)C(=O)/C=C(\O)c1ccc(Cl)c([N+](=O)[O-])c1` gave an IC50 of 11.2 µM.
`O=C(O)C(=O)/C=C(\O)c1ccc(Cl)c([N+](=O)[O-])c1` showed an IC50 of 2 µM.
`COC(=O)C(=N)/C=C(\O)c1ccc(F)c(F)c1` gave an IC50 of 3.6 µM.
`O=C(O)C(=O)/C=C(\O)c1cccc(Cl)c1` was tested, and the IC50 was 0.32 µM.

Each compound was assayed against Kynurenine 3-monooxygenase (Rattus norvegicus) (UniProt O88867) (assay: Inhibition of Kynurenine-3-hydroxylase enzyme isolated from the rat liver at 10 uM).
Chain of Kynurenine 3-monooxygenase (Rattus norvegicus) (O88867 whole entry, looked up): as the sequence (O88867 whole entry) above
`N/C(=C\C(=O)c1ccc(F)cc1)C(=O)O` showed an inhibition of 41%.
`COC(=O)C(=O)/C=C(\O)c1ccccc1[N+](=O)[O-]` was tested, and the inhibition was 1%.
Compound `COC(=O)C(=O)/C=C(\O)c1ccccc1` has an inhibition of 23%.
`N/C(=C\C(=O)c1cccc(Cl)c1Cl)C(=O)O` showed an inhibition of 32%.
`COC(=O)C(=N)/C=C(\O)c1cccc(F)c1` was tested, and the inhibition was 0%.
Compound `COC(=O)C(=O)/C=C(\O)c1cccc(Cl)c1Cl` has an inhibition of 14%.
`COC(=O)C(=O)/C=C(\O)c1ccc(Cl)cc1` showed an inhibition of 38%.
With `COC(=O)C(=N)/C=C(\O)c1cccc(Br)c1` the inhibition was 0%.
`COC(=O)C(=N)/C=C(\O)c1cccc(Cl)c1Cl` gave an inhibition of 33%.
Compound `COC(=O)C(=N)/C=C(\O)c1ccc(Cl)c(C)c1` has an inhibition of 0%.
With `COC(=O)C(=N)/C=C(\O)c1ccccc1` the inhibition was 3%.
In the case of `O=C(O)C(=O)/C=C(\O)c1ccccc1[N+](=O)[O-]`, the inhibition is reported as 24%.
`O=C(O)C(=O)/C=C(\O)c1ccccc1Cl` gave an inhibition of 33%.
With `COC(=O)C(=N)/C=C(\O)c1ccccc1Cl` the inhibition was 31%.
For `N/C(=C\C(=O)c1ccc(Cl)cc1)C(=O)O`, the inhibition was 33%.
With `COC(=O)C(=O)/C=C(/O)c1ccc(C)cc1` the inhibition was 12%.
With `COC(=O)C(=N)/C=C(\O)c1ccc(Cl)cc1` the inhibition was 13%.
In the case of `COC(=O)C(=O)/C=C(\O)c1ccc(F)cc1`, the inhibition is reported as 22%.
Compound `O=C(O)C(=O)/C=C(\O)c1cccc(Cl)c1Cl` has an inhibition of 33%.
`COC(=O)C(=N)/C=C(\O)c1ccc(C)cc1` showed an inhibition of 4%.
Compound `O=C(O)C(=O)/C=C(\O)c1ccccc1` has an inhibition of 0%.
`N/C(=C\C(=O)c1ccccc1Cl)C(=O)O` showed an inhibition of 19%.
`COC(=O)C(=N)/C=C(\O)c1ccc(Cl)c(Cl)c1` was tested, and the inhibition was 37%.
`COC(=O)C(=N)/C=C(\O)c1ccc(F)cc1` was tested, and the inhibition was 1%.
Compound `COC(=O)C(=O)/C=C(\O)c1ccccc1Cl` has an inhibition of 31%.
Work on `COC(=O)C(=N)/C=C(\O)c1ccc(F)c(Cl)c1` yielded an inhibition of 4%.
Compound `COC(=O)C(=N)/C=C(\O)c1ccc(Br)cc1` has an inhibition of 0%.
In the case of `N/C(=C\C(=O)c1ccccc1)C(=O)O`, the inhibition is reported as 17%.
